Data published in ChEMBL document CHEMBL1134656, “Synthesis and antitumor activity of conjugates of muramyldipeptide, normuramyldipeptide, and desmuramylpeptides with acridine/acridone derivatives” (2001).

Experiments:
[1] = Half-lethal concentration against COLO,HCC2998,HCT116,SK-MEL-2 cell lines.; type: functional, Homo sapiens
Outline: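 NCI in vitro human tumor cell line screen. After a 24 h drug-free incubation, compounds were added at five 10-fold dilutions, with a maximum of 10^-4 M (test range 10^-4 to 10^-8 M). Cells were exposed for 2 days. Growth was read from the change in protein-stain optical density, and the half-lethal concentration (LC50) was derived for each cell line.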

[2] = system: Panel (Carcinoma cell lines); assay: sc score: subcutaneous implants. measured as in vivo hollow fiber assay in minimum of 12 human cancer cell lines; type: functional
[3] = system: Panel (Carcinoma cell lines); assay: ip score (intraperitoneal implants) measured as in vivo hollow fiber assay in minimum of 12 human cancer cell lines; type: functional
Cancer cell lines = assay: Cell kill activity against cancer cell lines; No; type: functional, cell-based; settings: Homo sapiens

Structure (SMILES) | MID log LC50 [1] [M] | Subcut score [2] | Ip score [3] | cell kill activity (Cancer cell lines)
CC(=O)N[C@@H]1[C@H](OCc2ccccc2)O[C@@H](CO)[C@@H](O)[C@@H]1OC(C)C(=O)N[C@@H](C)C(=O)N[C@H](CCC(=O)NCCCCNc1c2ccccc2nc2cccc([N+](=O)[O-])c12)C(N)=O (stereo partly specified) | -5.49 | 12 | 4 | –
CC(=O)N[C@@H]1[C@H](OCc2ccccc2)O[C@@H](CO)[C@@H](O)[C@@H]1OCC(=O)N[C@@H](C)C(=O)N[C@H](CCC(=O)NCCCCNc1c2ccccc2nc2cccc([N+](=O)[O-])c12)C(N)=O | -4.26 | 2 | 4 | –
CC(=O)N[C@@H]1[C@H](OCc2ccccc2)O[C@@H](CO)[C@@H](O)[C@@H]1OCC(=O)N1CCC[C@H]1C(=O)N[C@H](CCC(=O)NCCCCCNc1c2ccccc2nc2cccc([N+](=O)[O-])c12)C(N)=O | -5.51 | 0 | 14 | –
CC(=O)N[C@@H]1[C@H](OCc2ccccc2)O[C@@H](CO)[C@@H](O)[C@@H]1OCC(=O)N[C@@H](C)C(=O)N[C@H](CCC(=O)NCCCCCNc1c2ccccc2nc2cccc([N+](=O)[O-])c12)C(N)=O | -5.82 | 8 | 16 | –
CC(=O)N[C@@H]1[C@H](OCc2ccccc2)O[C@@H](CO)[C@@H](O)[C@@H]1OC(C)C(=O)N[C@@H](C)C(=O)N[C@H](CCC(=O)NCCNCCNc1c2ccccc2nc2cccc([N+](=O)[O-])c12)C(N)=O (stereo partly specified) | -4.56 | 4 | 2 | No cell kill activity
CC(=O)N[C@@H]1[C@H](OCc2ccccc2)O[C@@H](CO)[C@@H](O)[C@@H]1OC(C)C(=O)N[C@H](C(=O)N[C@H](CCC(=O)NCCCCNc1c2ccccc2nc2cccc([N+](=O)[O-])c12)C(N)=O)C(C)C (stereo partly specified) | -4.17 | 2 | 32 | –
CC(=O)N[C@@H]1[C@H](OCc2ccccc2)O[C@@H](CO)[C@@H](O)[C@@H]1OCC(=O)N[C@@H](C)C(=O)N[C@H](CCC(=O)NCCCNc1c2ccccc2nc2cccc([N+](=O)[O-])c12)C(N)=O | -4.97 | 2 | 2 | No cell kill activity
CC(=O)N[C@@H]1[C@H](OCc2ccccc2)O[C@@H](COC(=O)CCNc2c3ccccc3nc3cccc([N+](=O)[O-])c23)[C@@H](O)[C@@H]1OC(C)C(=O)N[C@@H](C)C(=O)N[C@H](CCC(N)=O)C(=O)OCc1ccccc1 (stereo partly specified) | -4.42 | – | – | –
CC(=O)N[C@@H]1[C@H](OCc2ccccc2)O[C@@H](COC(=O)CCCCCNc2ccc([N+](=O)[O-])c3nc4ccc(O)cc4c(O)c23)[C@@H](O)[C@@H]1OC(C)C(=O)N[C@@H](C)C(=O)N[C@H](CCC(N)=O)C(=O)OCc1ccccc1 (stereo partly specified) | -4.23 | – | – | –
COC(=O)[C@@H](CCC(N)=O)NC(=O)[C@@H](NC(=O)C(C)O[C@H]1[C@H](O)[C@H](COC(=O)CCCCCCCCCCNC(=O)c2ccc([N+](=O)[O-])c3c(O)c4ccccc4nc23)O[C@@H](OCc2ccccc2)[C@H]1NC(C)=O)C(C)C (stereo partly specified) | -4.25 | – | – | –
